According to ChEMBL document CHEMBL4270616, “Asymmetrical meta-methoxylated diarylpentanoids: Rational design, synthesis and anti-cancer evaluation in-vitro” (Eur J Med Chem, 2018):

Assays:
HT-1080 [1] = experiment: Cytotoxicity against human HT1080 cells assessed as inhibition of cell proliferation at 20 uM after 72 hrs by MTT assay relative to control; type: functional; conditions: HT-1080, 72 h
Procedure, shortened: (§1)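 Single-concentration screen at 20 μM with 72 h exposure in DMEM with 10% FBS, final DMSO 0.1%. Read-out was MTT (5 mg/mL, 4 h, 37°C), DMSO solubilisation and absorbance at 570 nm, expressed as percent inhibition. Lines reaching a threshold percentage went on to IC50 determination.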

SW-620 [2] = experiment: Cytotoxicity against human SW620 cells assessed as inhibition of cell proliferation at 20 uM after 72 hrs by MTT assay relative to control; type: functional; conditions: SW-620, 72 h; procedure, shortened: as §1
NHDF = experiment: Cytotoxicity against NHDF after 72 hrs by MTT assay; type: cell-based; conditions: Homo sapiens
Procedure, shortened: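 NHDF grown in DMEM with 5% FBS at 37°C, 5% CO2. Seeded at 1500-5000 cells/well, 24 h, then compound added in DMSO-containing medium (final DMSO 0.1%) for 72 h. MTT (5 mg/mL in medium) added for 4 h at 37°C, formazan dissolved in DMSO, absorbance read at 570 nm.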

[3] = Cytotoxicity against human EJ28 cells assessed as inhibition of cell proliferation at 20 uM after 72 hrs by MTT assay relative to control; type: functional; conditions: EJ-28, 72 h; procedure, shortened: as §1
A549 [4] = experiment: Cytotoxicity against human A549 cells after 72 hrs by MTT assay; type: functional, cell-based; conditions: A549, 72 h
Procedure, shortened: (§2)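 Tumour lines kept in DMEM with 10% FBS and 1% penicillin/streptomycin at 37°C, 5% CO2. Seeded at 1500-5000 cells/well by doubling time and size, 24 h, then compound in DMSO-containing medium (final DMSO 0.1%) for 72 h. MTT (5 mg/mL) 4 h at 37°C, DMSO solubilisation, absorbance at 570 nm.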

SW-620 [5] = experiment: Cytotoxicity against human SW620 cells after 72 hrs by MTT assay; type: functional, cell-based; conditions: SW-620, 72 h; procedure, shortened: as §2
[6] = Cytotoxicity against human EJ28 cells after 72 hrs by MTT assay; type: functional, cell-based; conditions: EJ-28, 72 h; procedure, shortened: as §2
HT-1080 [7] = experiment: Cytotoxicity against human HT1080 cells after 72 hrs by MTT assay; type: functional, cell-based; conditions: HT-1080, 72 h; procedure, shortened: as §2
MCF7 [8] = experiment: Cytotoxicity against human MCF7 cells assessed as inhibition of cell proliferation at 20 uM after 72 hrs by MTT assay relative to control; type: functional; conditions: MCF7, 72 h; procedure, shortened: as §1
MCF7 [9] = experiment: Cytotoxicity against human MCF7 cells after 72 hrs by MTT assay; type: functional, cell-based; conditions: MCF7, 72 h; procedure, shortened: as §2
A549 [10] = experiment: Cytotoxicity against human A549 cells assessed as inhibition of cell proliferation at 20 uM after 72 hrs by MTT assay relative to control; type: functional; conditions: A549, 72 h; procedure, shortened: as §1

Row | Structure (SMILES) | inhibition at 20 µM (HT-1080 [1]) | inhibition at 20 µM (SW-620 [2]) | IC50 (NHDF) | inhibition at 20 µM [3] | IC50 (A549 [4]) | IC50 (SW-620 [5]) | IC50 [6] | IC50 (HT-1080 [7]) | inhibition at 20 µM (MCF7 [8]) | IC50 (MCF7 [9]) | inhibition at 20 µM (A549 [10])
1 | COc1cccc(/C=C2\CCC/C(=C\c3cccc(Cl)c3Cl)C2=O)c1OC | > 50% | > 50% | > 50 µM | > 50% | > 20 µM | 16.3 µM | 18.1 µM | 19.3 µM | > 50% | > 20 µM | > 50%
2 | COc1ccc(/C=C2\CCC/C(=C\c3ccc(Cl)cc3)C2=O)cc1OC | > 50% | > 50% | 11.2 µM | > 50% | 10.1 µM | 5.9 µM | 5.7 µM | 4.8 µM | > 50% | 6.3 µM | > 50%
3 | COc1cccc(/C=C2\CCC/C(=C\c3ccc(O)c(Cl)c3)C2=O)c1OC | > 50% | > 50% | 39.5 µM | > 50% | > 20 µM | 16.8 µM | 18.3 µM | 14.3 µM | > 50% | 16.4 µM | > 50%
4 | COc1cccc(/C=C2\CCC/C(=C\c3cccc(Br)c3)C2=O)c1OC | > 50% | > 50% | 23.9 µM | > 50% | > 20 µM | 8.8 µM | 12.1 µM | 12.2 µM | > 50% | 11.7 µM | > 50%
5 | COc1cccc(/C=C2\CCC/C(=C\c3cccc(O)c3)C2=O)c1OC | > 50% | > 50% | 19.3 µM | > 50% | > 20 µM | 6.4 µM | 8.5 µM | 8.5 µM | > 50% | 8.8 µM | > 50%
6 | COc1cccc(/C=C2\CCC/C(=C\c3cccc(OC)c3OC)C2=O)c1OC | > 50% | > 50% | 31 µM | > 50% | 11.4 µM | 8.3 µM | 8.4 µM | 6.1 µM | > 50% | 5 µM | > 50%
7 | COc1cccc(/C=C2\CCC/C(=C\c3cccc(OC)c3OC)C2=O)c1 | > 50% | > 50% | 16.4 µM | > 50% | 16.4 µM | 7 µM | 10 µM | 9.9 µM | > 50% | 5.9 µM | > 50%
8 | COc1cccc(/C=C2\CCC/C(=C\c3ccc(Cl)cc3)C2=O)c1OC | > 50% | > 50% | 18.6 µM | > 50% | > 20 µM | 11.1 µM | 11 µM | 11.1 µM | > 50% | 10.3 µM | > 50%
9 | COc1ccc(/C=C2\CCC/C(=C\c3cccc(Cl)c3Cl)C2=O)cc1OC | > 50% | > 50% | 18.5 µM | > 50% | > 20 µM | 10.8 µM | 10.4 µM | 8.8 µM | > 50% | 14.3 µM | > 50%
10 | COc1ccccc1/C=C1\CCC/C(=C\c2cccc(OC)c2OC)C1=O | > 50% | > 50% | 31.3 µM | > 50% | > 20 µM | > 20 µM | 16.6 µM | 14.1 µM | > 50% | 12 µM | > 50%
11 | COc1cc(/C=C2\CCC/C(=C\c3ccc(OC)c(OC)c3)C2=O)cc(OC)c1 | > 50% | > 50% | 6.5 µM | > 50% | 5.1 µM | 2.5 µM | 3 µM | 2.6 µM | > 50% | 3.9 µM | > 50%
12 | COc1ccc(/C=C2\CCC/C(=C\c3ccccc3Cl)C2=O)cc1OC | > 50% | > 50% | 21.6 µM | > 50% | > 20 µM | 7.1 µM | 6.9 µM | 6.8 µM | > 50% | 10.4 µM | > 50%
13 | COc1ccc(/C=C2\CCC/C(=C\c3ccc(OC)c(OC)c3)C2=O)cc1OC | > 50% | > 50% | 9.7 µM | > 50% | 8.5 µM | 4.5 µM | 3.5 µM | 3 µM | > 50% | 13.5 µM | > 50%
14 | COc1ccc(/C=C2\CCC/C(=C\c3ccc(Br)cc3)C2=O)cc1OC | > 50% | > 50% | 13.1 µM | > 50% | 16 µM | 5.2 µM | 7.1 µM | 4.3 µM | > 50% | 6.9 µM | > 50%
15 | COc1cccc(/C=C2\CCC/C(=C\c3ccc(O)c(O)c3)C2=O)c1OC | > 50% | > 50% | 17.9 µM | > 50% | > 20 µM | 6.3 µM | 6.4 µM | 4.7 µM | > 50% | 4.7 µM | > 50%
16 | COc1cc(/C=C2\CCC/C(=C\c3cccc(OC)c3OC)C2=O)cc(OC)c1 | > 50% | > 50% | 13.1 µM | > 50% | 10.2 µM | 3.8 µM | 3.6 µM | 4.5 µM | > 50% | 1.7 µM | > 50%
17 | COc1ccc(/C=C2\CCC/C(=C\c3ccc(O)c(Cl)c3)C2=O)cc1OC | > 50% | > 50% | 21.9 µM | > 50% | > 20 µM | 7.1 µM | 8 µM | 7.6 µM | > 50% | 12.3 µM | > 50%
18 | COc1cccc(/C=C2\CCC/C(=C\c3cc(OC)c(OC)c(OC)c3)C2=O)c1OC | > 50% | > 50% | 7.9 µM | > 50% | 5.9 µM | 2.5 µM | 2.4 µM | 2.3 µM | > 50% | 1.4 µM | > 50%
19 | COc1ccc(/C=C2\CCC/C(=C\c3cc(Cl)cc(Cl)c3)C2=O)cc1OC | > 50% | > 50% | 8.3 µM | > 50% | 5.5 µM | 2.5 µM | 4.2 µM | 3 µM | > 50% | 3.8 µM | > 50%
20 | COc1ccc(/C=C2\CCC/C(=C\c3ccc(O)c(O)c3)C2=O)cc1OC | > 50% | > 50% | 25.2 µM | > 50% | > 20 µM | 10.5 µM | 12.1 µM | 4.2 µM | > 50% | 14.4 µM | > 50%
